From ChEMBL document CHEMBL4330069, “Boosting the efficacy of anti-MRSA β-lactam antibiotics via an easily accessible, non-cytotoxic and orally bioavailable FtsZ inhibitor” (Eur J Med Chem, 2019)
Converted amounts (≈) assume the structure as drawn.

What was measured:
[1] = test system: Staphylococcus aureus; assay: Antibacterial activity against multidrug-resistant Staphylococcus aureus ATCC 43300 infected in BALB/C mouse assessed as mouse survival at 50 mg/kg, ip bid measured on day 4 post infection (reference value: 50%); type: functional
[2] = test system: Staphylococcus aureus; assay: Antibacterial activity against Staphylococcus aureus ATCC 29213 harboring FtsZ 64 mutation after 20 hrs; type: functional; conditions: ATCC 29213, 20 h
In short: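 Broth microdilution MIC per CLSI guidelines, compounds dissolved in DMSO. Resistant mutants were selected by serial passage of ATCC 29213 in LB at 37 °C with shaking at 250 rpm. Each 20 h culture started at half the MIC, and the concentration was doubled at each transfer. Growth inhibition was read by eye, in duplicate.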

[3] = test system: Staphylococcus aureus; assay: Antibacterial activity against multidrug-resistant Staphylococcus aureus isolate 256 by broth microdilution assay; type: functional
In short: (§1)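 Broth microdilution MIC per CLSI guidelines against clinical MRSA isolates, for β-lactams and test compound alone and in combination. Compounds were dissolved in DMSO. Growth was read by eye, in duplicate. FIC index = FIC(compound) + FIC(drug); synergy defined as FIC index ≤0.5.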

[4] = test system: Staphylococcus aureus; assay: Antibacterial activity against multidrug-resistant Staphylococcus aureus isolate 3411 by broth microdilution assay; type: functional; in short: as §1
[5] = test system: Staphylococcus aureus; assay: Synergistic antibacterial activity against multidrug-resistant Staphylococcus aureus isolate 2516 in presence of amoxicillin by broth microdilution assay; type: functional
In short: (§2)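 Clinical MRSA isolate panel; compound and β-lactam tested alone and in combination by CLSI broth microdilution, compounds dissolved in DMSO, growth inhibition scored by eye, run in duplicate. FIC index = FIC(compound) + FIC(drug), each the MIC in combination divided by the MIC alone; an index ≤ 0.5 was called synergy.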

[6] = test system: Staphylococcus aureus; assay: Synergistic antibacterial activity against multidrug-resistant Staphylococcus aureus isolate 1749 in presence of amoxicillin by broth microdilution assay; type: functional; in short: as §2
[7] = test system: Staphylococcus aureus; assay: Synergistic antibacterial activity against multidrug-resistant Staphylococcus aureus isolate 231 in presence of methicillin by broth microdilution assay; type: functional; in short: as §2
[8] = test system: Staphylococcus aureus; assay: Synergistic antibacterial activity against multidrug-resistant Staphylococcus aureus isolate 2919 in presence of methicillin by broth microdilution assay; type: functional
In short: (§3)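 CLSI broth microdilution on clinical MRSA isolates. MICs were measured for the β-lactam alone, the test agent alone and the two combined. Compounds were dissolved in DMSO, and growth inhibition was scored by eye. FIC index is the sum, over both agents, of MIC in combination divided by MIC alone. An FIC index ≤0.5 was taken as synergy.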

[9] = test system: Staphylococcus aureus; assay: Synergistic antibacterial activity against multidrug-resistant Staphylococcus aureus isolate 417 in presence of cloxacillin by broth microdilution assay; type: functional
[10] = test system: Staphylococcus aureus; assay: Synergistic antibacterial activity against multidrug-resistant Staphylococcus aureus isolate 256 in presence of cloxacillin by broth microdilution assay; type: functional; in short: as §3
[11] = test system: Staphylococcus aureus; assay: Synergistic antibacterial activity against multidrug-resistant Staphylococcus aureus isolate 757 in presence of cloxacillin by broth microdilution assay; type: functional
[12] = test system: Staphylococcus aureus; assay: Synergistic antibacterial activity against multidrug-resistant Staphylococcus aureus isolate 1402 in presence of cloxacillin by broth microdilution assay; type: functional; in short: as §2
[13] = test system: Staphylococcus aureus; assay: Synergistic antibacterial activity against multidrug-resistant Staphylococcus aureus isolate 3580 in presence of cloxacillin by broth microdilution assay; type: functional
[14] = test system: Staphylococcus aureus; assay: Synergistic antibacterial activity against multidrug-resistant Staphylococcus aureus isolate 417 in presence of cefuroxime by broth microdilution assay; type: functional
[15] = test system: Staphylococcus aureus; assay: Synergistic antibacterial activity against multidrug-resistant Staphylococcus aureus isolate 1402 in presence of cefuroxime by broth microdilution assay; type: functional; in short: as §2
[16] = test system: Staphylococcus aureus; assay: Synergistic antibacterial activity against multidrug-resistant Staphylococcus aureus isolate 1717 in presence of cefuroxime by broth microdilution assay; type: functional; in short: as §2
[17] = test system: Staphylococcus aureus; assay: Synergistic antibacterial activity against multidrug-resistant Staphylococcus aureus isolate 85 in presence of cefuroxime by broth microdilution assay; type: functional
[18] = test system: Staphylococcus aureus; assay: Synergistic antibacterial activity against multidrug-resistant Staphylococcus aureus isolate 1136 in presence of meropenem by broth microdilution assay; type: functional; in short: as §2
[19] = test system: Staphylococcus aureus; assay: Synergistic antibacterial activity against multidrug-resistant Staphylococcus aureus isolate 1717 in presence of meropenem by broth microdilution assay; type: functional; in short: as §2
[20] = test system: Staphylococcus aureus; assay: Synergistic antibacterial activity against multidrug-resistant Staphylococcus aureus isolate 2224 in presence of meropenem by broth microdilution assay; type: functional; in short: as §2
[21] = test system: Staphylococcus aureus; assay: Synergistic antibacterial activity against multidrug-resistant Staphylococcus aureus isolate 3580 in presence of meropenem by broth microdilution assay; type: functional
[22] = test system: Staphylococcus aureus; assay: Synergistic antibacterial activity against multidrug-resistant Staphylococcus aureus isolate 1449 in presence of meropenem by broth microdilution assay; type: functional; in short: as §2
[23] = test system: Staphylococcus aureus; assay: Synergistic antibacterial activity against multidrug-resistant Staphylococcus aureus isolate 3332 assessed as fractional Inhibitory concentration index in presence of amoxicillin by broth microdilution assay; type: functional
[24] = test system: Staphylococcus aureus; assay: Synergistic antibacterial activity against multidrug-resistant Staphylococcus aureus isolate 254 assessed as fractional Inhibitory concentration index in presence of methicillin by broth microdilution assay; type: functional
[25] = test system: Staphylococcus aureus; assay: Synergistic antibacterial activity against multidrug-resistant Staphylococcus aureus isolate 256 assessed as fractional Inhibitory concentration index in presence of methicillin by broth microdilution assay; type: functional
[26] = test system: Staphylococcus aureus; assay: Synergistic antibacterial activity against multidrug-resistant Staphylococcus aureus isolate 1402 assessed as fractional Inhibitory concentration index in presence of methicillin by broth microdilution assay; type: functional
In short: (§4)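 CLSI broth microdilution run on clinical MRSA isolates with each β-lactam alone, the test agent alone, and the two combined; agents dissolved in DMSO. Growth inhibition was read by eye. FIC index = FIC(compound) + FIC(β-lactam), where each FIC is the MIC in combination divided by the MIC alone. An index ≤0.5 was taken as synergy.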

[27] = test system: Staphylococcus aureus; assay: Synergistic antibacterial activity against multidrug-resistant Staphylococcus aureus isolate 3580 assessed as fractional Inhibitory concentration index in presence of methicillin by broth microdilution assay; type: functional
[28] = test system: Staphylococcus aureus; assay: Synergistic antibacterial activity against multidrug-resistant Staphylococcus aureus isolate 2973 assessed as fractional Inhibitory concentration index in presence of methicillin by broth microdilution assay; type: functional
[29] = test system: Staphylococcus aureus; assay: Synergistic antibacterial activity against multidrug-resistant Staphylococcus aureus isolate 1749 assessed as fractional Inhibitory concentration index in presence of cloxacillin by broth microdilution assay; type: functional; in short: as §4
[30] = test system: Staphylococcus aureus; assay: Synergistic antibacterial activity against multidrug-resistant Staphylococcus aureus isolate 1136 assessed as fractional Inhibitory concentration index in presence of cefuroxime by broth microdilution assay; type: functional; in short: as §4
[31] = test system: Staphylococcus aureus; assay: Synergistic antibacterial activity against multidrug-resistant Staphylococcus aureus isolate 2973 assessed as fractional Inhibitory concentration index in presence of cefuroxime by broth microdilution assay; type: functional
[32] = test system: Staphylococcus aureus; assay: Synergistic antibacterial activity against multidrug-resistant Staphylococcus aureus isolate 231 assessed as fractional Inhibitory concentration index in presence of meropenem by broth microdilution assay; type: functional; in short: as §4
[33] = test system: Staphylococcus aureus; assay: Synergistic antibacterial activity against multidrug-resistant Staphylococcus aureus isolate 256 assessed as fractional Inhibitory concentration index in presence of meropenem by broth microdilution assay; type: functional
[34] = test system: Staphylococcus aureus; assay: Synergistic antibacterial activity against multidrug-resistant Staphylococcus aureus isolate 1717 assessed as fractional Inhibitory concentration index in presence of meropenem by broth microdilution assay; type: functional; in short: as §4
[35] = Tmax in Sprague-Dawley rat at 50 mg/kg, po by UPLC-MS/MS analysis; type: ADME, organism-based; conditions: in vivo
[36] = AUC (0 to infinity) in Sprague-Dawley rat at 1 mg/kg, iv by UPLC-MS/MS analysis; type: ADME, organism-based; parameters: dose 1 mg/kg, time infinity, route intravenous; conditions: in vivo

Work on `CCCCCCCCCNc1ccc(F)c(C(N)=O)c1F` yielded an Activity [1] of 40%, an MIC [2] of 64 µg/mL (≈ 214 µM) and an MIC [3] of 1020 µg/mL (≈ 3430 µM). The MIC [4] was 2 µg/mL (≈ 6.7 µM), the MIC [5] was 8 µg/mL and the MIC [6] was 2 µg/mL. The MIC [7] was 4 µg/mL, the MIC [8] was 4 µg/mL and the MIC [9] was 2 µg/mL. It also gave an MIC [10] of 1 µg/mL, an MIC [11] of 1 µg/mL and an MIC [12] of 1 µg/mL. It also gave an MIC [13] of 1 µg/mL, an MIC [14] of 2 µg/mL and an MIC [15] of 2 µg/mL. The MIC [16] was 2 µg/mL, the MIC [17] was 2 µg/mL and the MIC [18] was 8 µg/mL. For the same compound, the MIC [19] was 2 µg/mL, the MIC [20] was 8 µg/mL and the MIC [21] was 8 µg/mL. The MIC [22] was 4 µg/mL, the “fractional inhibitory concentration index (FICI)” value [23] was 0.6 and the “fractional inhibitory concentration index (FICI)” value [24] was 0.3. For the same compound, the “fractional inhibitory concentration index (FICI)” value [25] was 0, the “fractional inhibitory concentration index (FICI)” value [26] was 0.6 and the “fractional inhibitory concentration index (FICI)” value [27] was 0.2. The “fractional inhibitory concentration index (FICI)” value [28] was 0.3, the “fractional inhibitory concentration index (FICI)” value [29] was 1.3 and the “fractional inhibitory concentration index (FICI)” value [30] was 0.1. The “fractional inhibitory concentration index (FICI)” value [31] was 0.5, the “fractional inhibitory concentration index (FICI)” value [32] was 0.6 and the “fractional inhibitory concentration index (FICI)” value [33] was 4. For the same compound, the “fractional inhibitory concentration index (FICI)” value [34] was 3, the Tmax [35] was 2 h and the AUC(0-inf) [36] was 1600 ng·h/mL.
